Assays:
PKN3 at C840 = PKN3 at C840 (Homo sapiens, UniProt Q6P5Z2); assay: CITe-Id, HeLa S3 lysates, THZ1-DTB; format: binding; settings: competition with 2 μM THZ1-DTB
Procedure, shortened: (§1)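 Precleared on streptavidin resin 1 h at 4 °C, split four ways. DMSO or rising test-compound doses for 1 h at RT, then 2 µM desthiobiotin probe at 4 °C for 18 h. Urea denaturation, DTT/IAA, tryptic digest. Streptavidin-enriched probe peptides were iTRAQ-labelled for RP-SAX-RP LC–MS/MS. Slope of reporter ratios (vs DMSO) against concentration scored each cysteine. Hits exceeded 2 SD over the mean of 527 sites; biological replicates.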

[1] = molecular target: protein kinase C theta (PRKCQ) at C661 (Homo sapiens, UniProt Q04759); assay: CITe-Id, HeLa S3 lysates, THZ1-DTB; format: binding; settings: competition with 2 μM THZ1-DTB
Procedure, shortened: as §1

[2] = molecular target: glycogen synthase kinase 3B (GSK3B) at C14 (Homo sapiens, UniProt P49841); assay: CITe-Id, HeLa S3 lysates, THZ1-DTB; format: binding; settings: competition with 2 μM THZ1-DTB
Procedure, shortened: as §1

CYP1B1 = molecular target: T1, CYP1B1 (Homo sapiens, UniProt Q16678); assay: CITe-Id, HeLa S3 lysates, THZ1-DTB; format: binding; settings: competition with 2 μM THZ1-DTB
T1 sequence (Q16678 1-543): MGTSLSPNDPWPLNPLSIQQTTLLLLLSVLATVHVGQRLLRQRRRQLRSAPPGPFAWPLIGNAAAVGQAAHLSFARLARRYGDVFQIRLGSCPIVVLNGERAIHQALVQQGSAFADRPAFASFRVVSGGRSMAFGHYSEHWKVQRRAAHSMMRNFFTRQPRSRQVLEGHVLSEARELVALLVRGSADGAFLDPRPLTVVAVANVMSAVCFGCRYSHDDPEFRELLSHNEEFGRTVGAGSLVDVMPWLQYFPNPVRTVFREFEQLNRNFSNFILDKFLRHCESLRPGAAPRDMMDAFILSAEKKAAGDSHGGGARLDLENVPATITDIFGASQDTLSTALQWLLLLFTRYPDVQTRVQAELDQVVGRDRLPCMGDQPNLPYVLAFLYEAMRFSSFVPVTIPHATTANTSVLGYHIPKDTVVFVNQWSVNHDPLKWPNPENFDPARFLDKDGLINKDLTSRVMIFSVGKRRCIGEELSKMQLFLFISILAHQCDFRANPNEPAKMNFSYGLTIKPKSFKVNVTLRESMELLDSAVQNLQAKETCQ
Procedure, shortened: as §1

PKN3 [3] = molecular target: T2, PKN3 (Homo sapiens, UniProt Q6P5Z2); assay: in vitro PKN3 kinase assay; format: biochemical; settings: for time-dependent inhibition of PKN3: fixed inhibitor concentration 1 μM, preincubation 0 to 120 min
Procedure, shortened: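 Enzyme was preincubated with test compound 30 min, then reacted 30 min at RT with 68 µM ATP plus 1 µCi [γ-32P]ATP. TCA stop, phosphocellulose capture, phosphoric-acid washes, scintillation counting. IC50 came from a 7-point dose-response. Time course used 1 µM compound with 0–120 min preincubation.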

CDK7 [4] = molecular target: T3, CDK7 (Homo sapiens, UniProt P50613); assay: target engagement pulldown, live HeLa S3 cells, THZ1-DTB; format: cell-based; settings: 4 h, Western blot
PKN3 [5] = molecular target: T2, PKN3; assay: as above; format: cell-based; settings: 4 h, Western blot
PRKCQ [6] = molecular target: T4, PRKCQ (Homo sapiens, UniProt Q04759); assay: as above; format: cell-based; settings: 4 h, Western blot
CDK12/13 = settings: live HeLa S3 cells, 4 h; cyclin K as proxy
PRKCQ [7] = molecular target: T4, PRKCQ; assay: SelectScreen kinase assay; format: biochemical; settings: 10-dose titration
CDK7 [8] = molecular target: T3, CDK7; assay: CITe-Id, HeLa S3 lysates, THZ1-DTB; format: binding; settings: competition with 2 μM THZ1-DTB
Procedure, shortened: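 Aliquots pretreated with DMSO or increasing test compound concentrations for 1 h at RT, then 2 μM desthiobiotin probe for 18 h at 4 °C. Denatured, reduced, alkylated, trypsin-digested; probe peptides streptavidin-enriched, iTRAQ-labelled, LC–MS/MS. Cysteine reporter ratios versus the DMSO channel were regressed against concentration, and the slope was taken as the dose response.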

CDK12 = CDK12 (Homo sapiens, UniProt Q9NYV4); assay: CITe-Id, HeLa S3 lysates, THZ1-DTB; format: binding; settings: competition with 2 μM THZ1-DTB
Procedure, shortened: as §1

CDK13 = CDK13 (Homo sapiens, UniProt Q14004); assay: CITe-Id, HeLa S3 lysates, THZ1-DTB; format: binding; settings: competition with 2 μM THZ1-DTB
Procedure, shortened: as §1

[9] = tested on: cysteine residues across the proteome; assay: CITe-Id proteome-wide, HeLa S3 lysates; format: binding, human
Procedure, shortened: as §1

PKN3 [10] = molecular target: T2, PKN3; assay: PKN3 in vitro phosphorylation of candidate substrate synthetic peptides; format: biochemical; settings: pretreatment 1 μM for 30 min
Procedure, shortened: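 Recombinant PKN3 (25 ng) was preincubated with test compound at 1 μM for 30 min. Reactions ran 1 h at 37 °C and were stopped with 1% acetic acid. Peptides were desalted and read by MALDI TOF/TOF. Percent phosphorylation was inferred from the loss of unphosphorylated signal against a no-ATP control; four replicates.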

T2 sequence (Q6P5Z2 whole entry): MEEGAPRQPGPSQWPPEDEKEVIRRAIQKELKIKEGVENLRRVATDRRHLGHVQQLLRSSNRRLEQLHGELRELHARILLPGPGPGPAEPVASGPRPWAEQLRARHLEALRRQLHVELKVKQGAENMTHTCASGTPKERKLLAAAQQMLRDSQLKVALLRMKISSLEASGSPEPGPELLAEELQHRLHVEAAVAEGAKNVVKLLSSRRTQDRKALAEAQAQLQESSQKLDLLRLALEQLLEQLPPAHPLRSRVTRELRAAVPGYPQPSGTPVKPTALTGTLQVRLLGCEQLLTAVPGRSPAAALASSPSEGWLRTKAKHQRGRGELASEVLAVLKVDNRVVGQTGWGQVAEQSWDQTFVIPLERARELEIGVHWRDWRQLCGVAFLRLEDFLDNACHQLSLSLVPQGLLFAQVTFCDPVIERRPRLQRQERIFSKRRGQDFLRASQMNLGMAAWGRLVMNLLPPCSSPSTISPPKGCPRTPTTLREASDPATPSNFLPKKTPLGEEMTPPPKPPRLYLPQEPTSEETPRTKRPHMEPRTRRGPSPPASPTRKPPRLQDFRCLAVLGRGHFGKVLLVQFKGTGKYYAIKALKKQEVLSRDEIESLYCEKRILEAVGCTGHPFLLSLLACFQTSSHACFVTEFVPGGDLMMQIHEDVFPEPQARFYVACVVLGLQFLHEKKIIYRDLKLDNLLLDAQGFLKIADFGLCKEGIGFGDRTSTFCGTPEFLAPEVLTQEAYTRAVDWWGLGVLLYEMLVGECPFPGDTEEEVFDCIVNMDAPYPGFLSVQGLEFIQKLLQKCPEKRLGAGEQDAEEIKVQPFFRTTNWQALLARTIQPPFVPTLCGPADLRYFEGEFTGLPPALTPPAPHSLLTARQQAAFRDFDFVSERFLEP
T3 sequence (P50613 2-346 limits assumed): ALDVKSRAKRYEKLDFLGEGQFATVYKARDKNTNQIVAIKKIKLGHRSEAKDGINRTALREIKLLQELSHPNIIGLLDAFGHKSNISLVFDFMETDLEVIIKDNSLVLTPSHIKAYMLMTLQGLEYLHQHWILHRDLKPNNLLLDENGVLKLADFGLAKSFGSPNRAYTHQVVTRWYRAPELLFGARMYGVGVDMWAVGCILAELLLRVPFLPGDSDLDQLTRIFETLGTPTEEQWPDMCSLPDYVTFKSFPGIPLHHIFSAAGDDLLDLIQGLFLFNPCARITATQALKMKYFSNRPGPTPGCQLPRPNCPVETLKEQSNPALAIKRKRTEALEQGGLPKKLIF
T3 sequence (P51946 whole entry partner): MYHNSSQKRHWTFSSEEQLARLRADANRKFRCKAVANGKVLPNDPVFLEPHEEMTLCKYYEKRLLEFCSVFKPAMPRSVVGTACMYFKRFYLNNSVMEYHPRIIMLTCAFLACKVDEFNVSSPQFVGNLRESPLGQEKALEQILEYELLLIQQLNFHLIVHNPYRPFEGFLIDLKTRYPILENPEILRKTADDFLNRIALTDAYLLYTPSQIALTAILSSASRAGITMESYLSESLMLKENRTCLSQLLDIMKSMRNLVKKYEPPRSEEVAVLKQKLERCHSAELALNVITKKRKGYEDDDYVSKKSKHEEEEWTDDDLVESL
T3 sequence (P51948 whole entry partner): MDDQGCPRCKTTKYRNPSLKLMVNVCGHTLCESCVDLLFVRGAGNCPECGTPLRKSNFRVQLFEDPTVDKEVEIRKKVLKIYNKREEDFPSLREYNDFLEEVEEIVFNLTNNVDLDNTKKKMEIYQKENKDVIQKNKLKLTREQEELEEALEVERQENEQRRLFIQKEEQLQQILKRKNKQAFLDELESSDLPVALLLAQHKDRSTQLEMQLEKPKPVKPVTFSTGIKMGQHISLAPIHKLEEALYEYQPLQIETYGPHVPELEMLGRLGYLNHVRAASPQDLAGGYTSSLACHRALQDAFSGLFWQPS
Sequence of PKN3 at C840 (Q6P5Z2 whole entry): as the sequence (Q6P5Z2 whole entry) above
T4 sequence (Q04759 whole entry): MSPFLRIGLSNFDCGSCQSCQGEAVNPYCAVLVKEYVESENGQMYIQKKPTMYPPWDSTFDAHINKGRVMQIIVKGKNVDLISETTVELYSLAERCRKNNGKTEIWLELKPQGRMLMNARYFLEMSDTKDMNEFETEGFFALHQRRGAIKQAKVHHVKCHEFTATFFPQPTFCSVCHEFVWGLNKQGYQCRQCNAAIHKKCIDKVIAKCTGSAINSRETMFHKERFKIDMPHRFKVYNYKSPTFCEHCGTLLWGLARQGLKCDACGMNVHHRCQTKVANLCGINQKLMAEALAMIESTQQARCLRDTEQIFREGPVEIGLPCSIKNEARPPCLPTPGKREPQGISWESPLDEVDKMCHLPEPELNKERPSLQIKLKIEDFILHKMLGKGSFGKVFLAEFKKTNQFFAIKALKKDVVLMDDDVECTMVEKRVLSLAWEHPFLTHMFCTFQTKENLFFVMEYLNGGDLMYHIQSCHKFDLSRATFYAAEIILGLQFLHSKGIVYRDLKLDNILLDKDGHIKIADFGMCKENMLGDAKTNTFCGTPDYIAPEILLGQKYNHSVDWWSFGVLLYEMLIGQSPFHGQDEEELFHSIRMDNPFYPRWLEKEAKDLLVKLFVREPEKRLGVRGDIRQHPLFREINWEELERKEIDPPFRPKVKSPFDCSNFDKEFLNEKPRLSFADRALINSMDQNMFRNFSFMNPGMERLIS
Sequence of protein kinase C theta (PRKCQ) at C661 (Q04759 whole entry): as above
Sequence of glycogen synthase kinase 3B (GSK3B) at C14 (P49841 whole entry): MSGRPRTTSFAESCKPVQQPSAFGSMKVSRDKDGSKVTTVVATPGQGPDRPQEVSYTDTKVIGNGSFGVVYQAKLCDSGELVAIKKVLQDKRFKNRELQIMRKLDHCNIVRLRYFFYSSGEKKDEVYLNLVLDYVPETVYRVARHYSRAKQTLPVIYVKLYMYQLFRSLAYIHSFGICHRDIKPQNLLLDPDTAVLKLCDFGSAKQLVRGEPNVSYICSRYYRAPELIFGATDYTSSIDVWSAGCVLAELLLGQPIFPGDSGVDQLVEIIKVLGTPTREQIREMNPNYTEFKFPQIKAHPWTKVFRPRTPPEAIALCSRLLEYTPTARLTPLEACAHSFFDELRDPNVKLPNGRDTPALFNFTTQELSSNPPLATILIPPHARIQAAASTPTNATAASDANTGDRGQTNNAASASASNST

Row | competitive dose-response at PKN3 C840 (PKN3 at C840) | competitive dose-response at PRKCQ C661 [1] | competitive dose-response at GSK3B C14 [2] | competitive dose-response at CYP1B1 (CYP1B1) | IC50 (PKN3 [3]; read-out: IC50 against PKN3, fixed time-point format, 30 min preincubation) [nM] | potency against PRKCQ (PRKCQ [7]) | competitive dose-response at CDK7 cysteine (CDK7 [8]) | competitive dose-response at CDK12 cysteine (CDK12) | competitive dose-response at CDK13 cysteine (CDK13) | number of cysteine residues with dose-dependent competitive binding [9] | PKN3-mediated phosphorylation of EXOC2 (S432) peptide (PKN3 [10]) | PKN3-mediated phosphorylation of LAD1 (S375) peptide (PKN3 [10]) | Compound | time-dependent inhibition of PKN3 (PKN3 [3]) | potency against PKN3 relative to THZ1 (fold less potent) (PKN3 [3]; fixed time-point format) | competition for CDK7 against THZ1-DTB pulldown (CDK7 [4]) | competition for PKN3 against THZ1-DTB pulldown (PKN3 [5]) | competition for PRKCQ against THZ1-DTB pulldown (PRKCQ [6]) | competition for CDK12/13 against THZ1-DTB pulldown (CDK12/13)
1 | little or no reactivity | little or no reactivity | gaining some activity | little or no reactivity |  |  |  |  |  |  |  |  | CN(C)C/C=C/C(=O)Nc1ccc(C(=O)N2CCC[C@@H](Nc3ncc(Cl)c(-c4c[nH]c5ccccc45)n3)C2)cc1 [THZ531] |  |  |  |  |  | 
2 |  |  |  |  |  |  |  |  |  |  |  |  | CN(C)CCCC(=O)Nc1ccc(C(=O)Nc2cccc(Nc3ncc(Cl)c(-c4c[nH]c5ccccc45)n3)c2)cc1 [THZ1-R] | did not show time-dependent inhibition | more than 50 fold | competed poorly | competed poorly | competed poorly | competed poorly
3 | dose-dependent THZ1 competitive binding | dose-dependent THZ1 competitive binding | dose-dependent THZ1 competitive binding |  | 72 | weak potency | dose-dependent competitive binding | dose-dependent competitive binding | dose-dependent competitive binding | eight | partially blocked | partially blocked | CN(C)C/C=C/C(=O)Nc1ccc(C(=O)Nc2cccc(Nc3ncc(Cl)c(-c4c[nH]c5ccccc45)n3)c2)cc1 [THZ1] | time dependent |  | strong competition |  |  | 
